Here are results for 19 molecules from ChEMBL document CHEMBL4190281, “Azacyclo-indoles and Phenolics from the Flowers of Juglans regia” (J Nat Prod, 2017).

For orientation: IC50 means the point on the concentration scale where inhibition reaches its midpoint. Read a low IC50 as inhibition by little substance.

Structures are written as SMILES. Bounds are passed on as bounds.

In one data set the test system is HepG2. Nature of the data set: Growth inhibition of human HepG2 cells after 96 hrs by MTT assay. The class given is functional, cell-based. The note with it: HepG2, 96 h. (Formazan colour is commonly taken as a measure of viable cells.)
In the next data set the test system is BGC-823. Nature of the data set: Growth inhibition of human BGC823 cells after 96 hrs by MTT assay. The class given is functional, cell-based. The note with it: BGC-823, 96 h. A digest of the protocol:
(§1)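 Cancer cell lines exposed continuously to each sample for 96 h; growth read by MTT assay. IC50, the concentration inhibiting cell growth by 50%, taken as the mean of three replicates. Taxol and NK109 served as positive controls.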

The next data set has as its system A2780. The data set can be described thus: Growth inhibition of human A2780 cells after 96 hrs by MTT assay. The class given is functional, cell-based. The note with it: A2780, 96 h. Put shortly:
as §1

Data set [1] can be described thus: Cytotoxicity against rat IEC-6 cells assessed as survival rate at 10 uM after 48 hrs by MTT assay relative to control. The class given is cell-based. As to conditions: read-out: Survival. A digest of the protocol:
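MTT read-out of viability in normal IEC-6 intestinal cells co-incubated with compound at 10 μM; readings at 0, 24 and 48 h of coculture (n = 5); survival expressed against a blank control group.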

A further data set concerns NCI-H1650. Nature of the data set: Growth inhibition of human NCI-H1650 cells after 96 hrs by MTT assay. The class given is functional, cell-based. The note with it: NCI-H1650, 96 h. A digest of the protocol:
as §1

In another data set the test system is HCT-116. Nature of the data set: Growth inhibition of human HCT116 cells after 96 hrs by MTT assay. The class given is functional, cell-based. The note with it: HCT-116, 96 h. Put shortly:
as §1

With `O=Cc1ccc2n1CCc1c([nH]c3ccccc13)C2`, the IC50 in the data set with HepG2 came to 1.87 µM; with BGC-823, 2.28 µM; in the data set with A2780, 0.96 µM; in the data set with NCI-H1650 it was 2.86 µM; in the data set on HCT-116, 2.87 µM. Also, in data set [1], the viability at 48 h, 10 µM was found to be 79.6%.
With `NC(=O)[C@H]1CCC(=O)c2cccc(O)c2N1`, the IC50 in the data set with HepG2, in the data set with BGC-823, in the data set with A2780, in the data set with NCI-H1650 and in the data set on HCT-116 was greater than 10 µM in each case.
Consider `O=C1CCC(c2c[nH]c3ccccc23)c2c(O)ccc(O)c21` (racemic), for which the IC50 with HepG2, in the data set on BGC-823, in the data set with A2780, with NCI-H1650 and in the data set on HCT-116 was greater than 10 µM in each case.
On to `O=C1CC[C@@H](c2c[nH]c3ccccc23)c2c(O)ccc(O)c21`, for which the IC50 with HepG2, with BGC-823, in the data set with A2780, in the data set on NCI-H1650 and in the data set with HCT-116 was greater than 10 µM each time.
Turning to `Nc1ncnc2c1ncn2[C@@H]1CCC(=O)c2c(O)ccc(O)c21`, the IC50 in the data set with HepG2, in the data set with BGC-823, with A2780, with NCI-H1650 and in the data set with HCT-116 was greater than 10 µM in each case.
For the molecule `Nc1ncnc2c1ncn2C1CCC(=O)c2c(O)ccc(O)c21` (racemic), the IC50 in the data set with HepG2, in the data set on BGC-823, in the data set on A2780, with NCI-H1650 and in the data set with HCT-116 was greater than 10 µM in each case.
Take `Nc1ncnc2c1ncn2[C@H]1CCC(=O)c2c(O)ccc(O)c21`: the IC50 with HepG2, in the data set on BGC-823, with A2780, with NCI-H1650 and in the data set on HCT-116 was greater than 10 µM in each case.
As to `CC(=O)O[C@H]1C(=O)[C@@]2(C)[C@H]([C@H](OC(=O)c3ccccc3)[C@]3(O)C[C@H](OC(=O)[C@H](O)[C@@H](NC(=O)c4ccccc4)c4ccccc4)C(C)=C1C3(C)C)[C@]1(OC(C)=O)CO[C@@H]1C[C@@H]2O` [PACLITAXEL], the IC50 in the data set with BGC-823 was 0.0006 µM; in the data set on A2780 it was 0.0204 µM; in the data set with NCI-H1650 it was greater than 1 µM; in the data set with HCT-116, 0.0002 µM.
In the case of `O=C1CC[C@H](c2c[nH]c3ccccc23)c2c(O)ccc(O)c21`, the IC50 with HepG2, in the data set on BGC-823, in the data set with A2780, with NCI-H1650 and with HCT-116 was greater than 10 µM throughout.
For `O=C1CC[C@H]2c3c([nH]c4ccccc34)CCN12`, the IC50 with HepG2, in the data set with BGC-823, with A2780, in the data set with NCI-H1650 and with HCT-116 was greater than 10 µM in each case.
For the molecule `Nc1ncnc2c1ncn2[C@@H]1CCC(=O)c2cccc(O)c21`, the IC50 in the data set with HepG2, with BGC-823, in the data set with A2780, in the data set on NCI-H1650 and in the data set with HCT-116 was greater than 10 µM each time.
In the case of `COc1ccc2c(c[n+](C)c3c4cc5c(cc4ccc23)OCO5)c1O`, the IC50 was found to be 1.19 µM in the data set with HepG2; 1.84 µM in the data set with BGC-823; 0.9 µM in the data set with A2780; 1.75 µM with NCI-H1650; 3.94 µM in the data set with HCT-116.
On to `O=C1CCC2c3c([nH]c4ccccc34)CCN12` (racemic), for which the IC50 in the data set on HepG2, with BGC-823, in the data set on A2780, in the data set with NCI-H1650 and in the data set on HCT-116 was greater than 10 µM in each case.
For the molecule `O=C1CC[C@@H]2c3c([nH]c4ccccc34)CCN12`, the IC50 in the data set with HepG2, with BGC-823, in the data set on A2780, in the data set with NCI-H1650 and in the data set with HCT-116 was greater than 10 µM throughout.
With `NC(=O)C1CCC(=O)c2cccc(O)c2N1` (racemic), the IC50 in the data set on HepG2, with BGC-823, in the data set with A2780, in the data set on NCI-H1650 and in the data set with HCT-116 was greater than 10 µM each time.
For `NC(=O)[C@@H]1CCC(=O)c2cccc(O)c2N1`, the IC50 in the data set on HepG2, in the data set on BGC-823, in the data set with A2780, with NCI-H1650 and with HCT-116 was greater than 10 µM each time.
For `CCOCc1ccc(C=O)n1CCc1ccc(O)cc1`, the IC50 with HepG2, with BGC-823, with A2780, in the data set with NCI-H1650 and in the data set on HCT-116 was greater than 10 µM throughout.
On to `Nc1ncnc2c1ncn2[C@H]1CCC(=O)c2cccc(O)c21`, for which the IC50 in the data set with HepG2, with BGC-823, in the data set with A2780, with NCI-H1650 and in the data set on HCT-116 was greater than 10 µM throughout.
As for `Nc1ncnc2c1ncn2C1CCC(=O)c2cccc(O)c21` (racemic), the IC50 in the data set on HepG2, with BGC-823, with A2780, in the data set on NCI-H1650 and in the data set on HCT-116 was greater than 10 µM in each case.
